Assay results: ChEMBL document CHEMBL1125887, “Nucleosides and nucleotides. 94. Radical deoxygenation of tert-alcohols in 1-(2-C-alkylpentofuranosyl) pyrimidines: synthesis of (2'S)-2'-deoxy-2'-C-methylcytidine, an antileukemic nucleoside” (J Med Chem, 1991)
Converted amounts (≈) assume the structure as drawn.

Columns and labels:
L1210 = assay: Concentration required for 50% inhibition of cell growth of L1210 leukemic cell lines in mouse.; format: functional, cell-based
In short: (§1)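 MTT growth assay: each tumor cell line seeded at 1 × 10^4 cells/well and incubated with or without test compound for 72 h. MTT was then added and OD at 570 nm was read. % inhibition = [1 − OD(sample well)/OD(control well)] × 100. IC50 is the concentration in μg/mL giving 50% inhibition of cell growth.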

T-24 = assay: Concentration required for 50% inhibition of human bladder transitional-cell carcinoma T24 solid cell lines.
MOLT-4 = assay: Concentration required for 50% inhibition of cell growth of MOLT-4 leukemic cell lines in human.; format: functional, cell-based; in short: as §1
TE-2 = assay: Concentration required for 50% inhibition of human […] squamous cell carcinoma TE2 solid cell lines.; format: functional, cell-based; in short: as §1
U-937 = assay: Concentration required for 50% inhibition of cell growth of U937 leukemic cell lines in human.; format: functional, cell-based; in short: as §1
PC-14 = assay: Concentration required for 50% inhibition of human lung squamous cell carcinoma PC14 solid cell lines.; format: functional, cell-based; in short: as §1
CCRF-CEM = assay: Concentration required for 50% inhibition of cell growth of CCRF CEM leukemic cell lines in human.; format: functional, cell-based; in short: as §1
SW480 = assay: Concentration required for 50% inhibition of human […] carcinoma SW 480 solid cell lines.; format: functional, cell-based; in short: as §1
K562 = assay: Concentration required for 50% inhibition of cell growth of K562 leukemic cell lines in human.; format: functional, cell-based
In short: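 Tumour cells seeded at 1 × 10^4/well were grown with or without test compound for 72 h. MTT was then added and OD at 570 nm read. % inhibition = [1 − OD(sample)/OD(control)] × 100. IC50 is the concentration in μg/mL giving 50% growth inhibition.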

PC10 = assay: Concentration required for 50% inhibition of human lung squamous cell carcinoma PC10 solid cell lines.; format: functional, cell-based; in short: as §1
HL-60 = assay: Concentration required for 50% inhibition of cell growth of HL60 leukemic cell lines in human.; format: functional, cell-based; in short: as §1
[1] = tested on: KATO III stomach cancer cell line; assay: Concentration required for 50% inhibition of human […] carcinoma KATO III solid cell lines.; format: functional, cell-based; in short: as §1

For `C[C@@H]1[C@H](O)[C@@H](CO)O[C@H]1n1ccc(N)nc1=O`, the IC50 (L1210) was 40 µg/mL (≈ 166 µM).

For `C[C@H]1[C@H](O)[C@@H](CO)O[C@H]1n1ccc(N)nc1=O`, the IC50 (T-24) was 1.1 µg/mL (≈ 4.56 µM), the IC50 (MOLT-4) was 0.032 µg/mL (≈ 0.133 µM) and the IC50 (TE-2) was > 100 µg/mL. For the same compound, the IC50 (U-937) was 0.38 µg/mL (≈ 1.58 µM), the IC50 (PC-14) was > 100 µg/mL and the IC50 (CCRF-CEM) was 0.15 µg/mL (≈ 0.622 µM). The IC50 (SW480) was > 100 µg/mL, the IC50 (K562) was 2.2 µg/mL (≈ 9.12 µM) and the IC50 (L1210) was 0.26 µg/mL (≈ 1.08 µM). For the same compound, the IC50 (PC10) was 81.8 µg/mL (≈ 339 µM), the IC50 (HL-60) was 0.65 µg/mL (≈ 2.69 µM) and the IC50 [1] was > 100 µg/mL.

For `C[C@]1(O)[C@H](O)[C@@H](CO)O[C@H]1n1ccc(N)nc1=O`, the IC50 (L1210) was > 100 µg/mL.

With `C[C@@]1(O)[C@H](O)[C@@H](CO)O[C@H]1n1ccc(N)nc1=O` the IC50 (L1210) was 12 µg/mL (≈ 46.6 µM).

Work on `Cc1cn([C@@H]2O[C@H](CO)C(O)[C@H]2C)c(=O)[nH]c1=O` (some centres not stated) yielded an IC50 (L1210) of 32 µg/mL (≈ 125 µM).

For `CC[C@@H]1C(O)[C@@H](CO)O[C@H]1n1ccc(N)nc1=O` (some centres not stated), the IC50 (L1210) was > 100 µg/mL.

`Nc1ccn([C@@H]2O[C@H](CO)[C@@H](O)[C@@H]2O)c(=O)n1` [CYTARABINE] was tested, and the IC50 (T-24) was > 100 µg/mL, the IC50 (TE-2) was > 100 µg/mL and the IC50 (U-937) was 0.31 µg/mL (≈ 1.27 µM). For the same compound, the IC50 (PC-14) was > 100 µg/mL, the IC50 (SW480) was > 100 µg/mL and the IC50 (PC10) was > 100 µg/mL. The IC50 (HL-60) was > 0.1 µg/mL and the IC50 [1] was > 100 µg/mL.

In the case of `O=c1[nH]cc(F)c(=O)[nH]1` [FLUOROURACIL], the IC50 (K562) is reported as 3.8 µg/mL (≈ 29.2 µM) and the IC50 (PC10) is reported as > 100 µg/mL.
